Data from ChEMBL document CHEMBL3243989, “Antibacterial N-[omega, omega'-bis(alicyclic and aryl)-sec-alkyl]poly(methylene)triamine and -tetramine hydrochloride salts” (J Med Chem, 1979).
Values after ≈ are worked out from the molar mass of the structure shown. Active and inactive are the calls of the source. The rule behind the calls is not given here.

Experiments:
Klebsiella aerogenes = experiment: Antibacterial activity against Klebsiella aerogenes MB1503 assessed as growth inhibition; assay type: functional
How it was run: (§1)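 MIC (µg/mL) by in vitro growth inhibition in an assay system at pH 7.4. Tetracycline was run routinely to check medium, incubation conditions and inoculum virility.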

Escherichia coli = experiment: Antibacterial activity against Escherichia coli MB2884 assessed as growth inhibition; assay type: functional; how it was run: as §1
[1] = test system: Corynebacterium pseudodiphtheriticum; experiment: Antibacterial activity against Corynebacterium pseudodiphtheriticum assessed as growth inhibition at 2 to 8 ug/mL; assay type: functional, organism-based
[2] = test system: Bordetella bronchiseptica; experiment: Antibacterial activity against Bordetella bronchiseptica MB3551 assessed as growth inhibition; assay type: functional; how it was run: as §1
Streptococcus pyogenes = experiment: Antibacterial activity against Streptococcus pyogenes assessed as growth inhibition at 2 to 8 ug/mL; assay type: functional, organism-based
Pseudomonas aeruginosa [3] = experiment: Antibacterial activity against Pseudomonas aeruginosa MB2245 assessed as growth inhibition; assay type: functional; how it was run: as §1
Staphylococcus aureus [4] = experiment: Antibacterial activity against Staphylococcus aureus MB2865 assessed as growth inhibition; assay type: functional; how it was run: as §1
Pasteurella multocida = experiment: Antibacterial activity against Pasteurella multocida MB7 assessed as growth inhibition at 2 to 8 ug/mL; assay type: functional, organism-based
Salmonella = experiment: Antibacterial activity against Salmonella schottmuelleri MB2837 assessed as growth inhibition; assay type: functional; how it was run: as §1
Pseudomonas aeruginosa [5] = experiment: Antibacterial activity against Pseudomonas aeruginosa MB418 assessed as growth inhibition; assay type: functional; how it was run: as §1
Proteus vulgaris = experiment: Antibacterial activity against Proteus vulgaris MB838 assessed as growth inhibition at 200 ug/mL; assay type: functional, organism-based
Staphylococcus aureus [6] = experiment: Antibacterial activity against Staphylococcus aureus MB108 assessed as growth inhibition; assay type: functional; how it was run: as §1
[7] = test system: Bordetella bronchiseptica; experiment: Antibacterial activity against Bordetella bronchiseptica MB905 assessed as growth inhibition; assay type: functional; how it was run: as §1
Bacillus subtilis = experiment: Antibacterial activity against Bacillus subtilis MB964 assessed as growth inhibition; assay type: functional; how it was run: as §1

| SMILES | MIC (Klebsiella aerogenes) [µg/mL] | MIC (Escherichia coli) [µg/mL] | growth inhibition (GI) [1] | MIC [2] [µg/mL] | growth inhibition (GI) (Streptococcus pyogenes) | MIC (Pseudomonas aeruginosa [3]) [µg/mL] | MIC (Staphylococcus aureus [4]) [µg/mL] | growth inhibition (GI) (Pasteurella multocida) | MIC (Salmonella) [µg/mL] | MIC (Pseudomonas aeruginosa [5]) [µg/mL] | growth inhibition (GI) (Proteus vulgaris) | MIC (Staphylococcus aureus [6]) [µg/mL] | MIC [7] [µg/mL] | MIC (Bacillus subtilis) [µg/mL] |
| --- | --- | --- | --- | --- | --- | --- | --- | --- | --- | --- | --- | --- | --- | --- |
| CN(CCCNCCCN)C(CCC1CCCCC1)CCC1CCCCC1.Cl | 4 | 8 | inactive | 4 | Active | 20 | 30 | Active | 1 | 8 | inactive | 10 | 6 | 4 |
| Cl.NCCCNCCCNC(CCC1CCCCC1)CCC1CCCCC1 | 6 | 15 | inactive | 2 | Active | 15 | 10 | Active | 2 | 30 | inactive | 2 | 2 | 2 |
| Cl.NCCCNCCCNC(CCCC1CC=CCC1)CCCC1CC=CCC1 (stereo not given) | 6 | 10 | inactive | 4 | Active | 15 | 10 | Active | 4 | 20 | inactive | 6 | 2 | 4 |
| CC1(C)C2CCC(C2)C1CCC(CCC1C2CCC(C2)C1(C)C)NCCNCCNCCCN.Cl (stereo not given) | 10 | 10 | inactive | 30 | Active | 60 | 6 | Active | 6 | 60 | inactive | 20 | 6 | 6 |
| Cl.NCCCNCCCNC(CCCC1CCCCC1)CCCC1CCCCC1 | 4 | 8 | inactive | 4 | Active | 8 | 8 | Active | 4 | 8 | inactive | 4 | 4 | 4 |
| Cc1ccc(CCC(CCc2ccc(C)cc2)NCCCNCCCN)cc1.Cl | 15 | 50 | inactive | 6 | Active | 40 | 50 | Active | 10 | 60 | inactive | 30 | 4 | 4 |
| CC(C)(C)c1ccc(CCC(CCc2ccc(C(C)(C)C)cc2)NCCCNCCCN)cc1.Cl | 15 | 6 | inactive | 4 | Active | 15 | 15 | Active | 4 | 8 | inactive | 6 | 4 | 2 |
| CC1(C)C2CCC(C2)C1CCC(CCC1C2CCC(C2)C1(C)C)NCCCN(CCCN)CCCN.Cl (stereo not given) | 30 | 50 | inactive | 2 | Active | 30 | 4 | Active | 4 | 50 | inactive | 6 | 4 | 4 |
| Cc1ccc(C(C)(C)C)cc1CCCC(CCCc1cc(C(C)(C)C)ccc1C)NCCCNCCCNCCCN.Cl | 200 | 100 | inactive | 8 | Active | 50 | 8 | Active | 8 | 40 | inactive | 20 | 8 | 6 |
| Cl.NCCNCCNCCNC(CCC1CCCCC1)CCC1CCCCC1 | 15 | 20 | inactive | 4 | Active | 30 | 30 | Active | 4 | 40 | inactive | 6 | 6 | 6 |
| CC1(C)C2CCC(C2)C1CCC(CCC1C2CCC(C2)C1(C)C)NCCN(CCN)CCN.Cl (stereo not given) | 8 | 8 | inactive | 4 | Active | 8 | 8 | Active | 4 | 50 | inactive | 4 | 4 | 4 |
| CN(C)[C@@H]1C(O)=C(C(N)=O)C(=O)[C@@]2(O)C(O)=C3C(=O)c4c(O)cccc4[C@@](C)(O)[C@H]3C[C@@H]12 [TETRACYCLINE] | 2 (≈ 4.5 µM) | 30 (≈ 67.5 µM) | inactive | 2 (≈ 4.5 µM) | Active | 30 (≈ 67.5 µM) | 2 (≈ 4.5 µM) | Active | 2 (≈ 4.5 µM) | 20 (≈ 45 µM) | inactive | 2 (≈ 4.5 µM) | 2 (≈ 4.5 µM) | 2 (≈ 4.5 µM) |
| Cl.NCCNCCNCCNC(CCCC1CCCCC1)CCCC1CCCCC1 | 6 | 10 | inactive | 4 | Active | 30 | 15 | Active | 6 | 30 | inactive | 6 | 6 | 4 |
| Cl.NCCNCCNC(CCC1CCCCC1)CCC1CCCCC1 | 8 | 10 | inactive | 4 | Active | 100 | 15 | Active | 2 | 100 | inactive | 4 | 4 | 4 |
| Cl.NCCCNCCCNC(CCCCC1CCCCC1)CCCCC1CCCCC1 | 20 | 20 | inactive | 4 | Active | 15 | 20 | Active | 6 | 10 | inactive | 10 | 4 | 8 |
| CC(C)(C)c1ccc(CCCC(CCCc2ccc(C(C)(C)C)cc2)NCCNCCNCCN)cc1.Cl | 50 | 60 | inactive | 60 | Active | 100 | 30 | Active | 8 | 100 | inactive | 20 | 8 | 15 |
| CC(C)c1ccc(CCCC(CCCc2ccc(C(C)C)cc2)NCCNCCNCCN)cc1.Cl | 60 | 15 | inactive | 30 | Active | 80 | 20 | Active | 10 | 8 | inactive | 6 | 30 | 4 |
| CC1(C)C2CCC(C2)C1CCC(CCC1C2CCC(C2)C1(C)C)NCCNCCNCCN.Cl (stereo not given) | 8 | 8 | inactive | 10 | Active | 30 | 30 | Active | 4 | 50 | inactive | 4 | 4 | 4 |
| CC(C)c1ccc(CCC(CCc2ccc(C(C)C)cc2)NCCNCCNCCN)cc1.Cl | 40 | 30 | inactive | 15 | Active | 60 | 30 | Active | 4 | 40 | inactive | 6 | 8 | 6 |
| CC1(C)C2CCC(C2)C1CCC(CCC1C2CCC(C2)C1(C)C)NCCCNCCCNCCCN.Cl (stereo not given) | 30 | 10 | inactive | 2 | Active | 8 | 8 | Active | 6 | 8 | inactive | 15 | 2 | 2 |
